Experiment [1] is described as follows: In vitro Natural Killer cell activity (Activation of murine splenocyte NK cells by its ability to lyze YAC-1 target cells in chromium release assay) relative to interleukin 2; Range 0-20%. The experiment is classed as functional, Mus musculus. In outline: (§1)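 Spleens from female C57BL/6 (H-2b) mice, 6–8 weeks old, homogenized in RPMI 1640 with 10% FCS and 2 mM L-glutamine. Mononuclear cells isolated on a Lympholyte M gradient (800g, 20 min), washed in PBS, viability checked by trypan blue. 5×10^5 splenocytes with compound incubated 4 h with 5×10^3 51Cr-labelled YAC-1 cells; % specific lysis from released chromium. Compounds tested at 10^-4–10^-12 M. Peak activity scored relative to IL 2 (100%) in 20% bands. Actives run 2–5 times, inactives once.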

Experiment [2] in a line: In vitro Natural Killer cell activity (Activation of murine splenocyte NK cells by its ability to lyze YAC-1 target cells in chromium release assay) relative to interleukin 2 at 10E-4 to 10E-12 M conc; Range 41-60%. The experiment is classed as functional, Mus musculus. In a few lines: as §1
Experiment [3] in a line: In vitro Natural Killer cell activity (Activation of murine splenocyte NK cells by its ability to lyze YAC-1 target cells in chromium release assay) relative to interleukin 2 at 10E-4 to 10E-12 M conc; Range 81-100%. It counts as functional, Mus musculus. In a few lines: as §1
The species entered for experiment [4] is Mus musculus. As to the kind of experiment: Peak or the range of peak activity relative to positive IL 2 control; Range 10e-12-10e-4. The experiment is classed as functional. In a few lines:
as §1

The species named for experiment [5] is Mus musculus. Briefly: Peak or the range of peak activity relative to positive IL 2 control; Range 10e-12-10e-5. The experiment is classed as functional. In a few lines:
as §1

Experiment [6] can be described thus: In vitro Natural Killer cell activity (Activation of murine splenocyte NK cells by its ability to lyze YAC-1 target cells in chromium release assay) relative to interleukin 2 at 10E-4 to 10E-12 M conc; Range 61-80%. It counts as functional, Mus musculus. In a few lines:
as §1

For experiment [7], the species on record is Mus musculus. Briefly: Peak or the range of peak activity relative to positive IL 2 control; Range 10e-8-10e-4. It counts as functional. In a few lines:
as §1

A short description of experiment [8]: In vitro Natural Killer cell activity (Activation of murine splenocyte NK cells by its ability to lyze YAC-1 target cells in chromium release assay) relative to interleukin 2 at 10E-4 to 10E-12 M conc; Range 21-40%. The experiment is classed as functional, Mus musculus. In a few lines:
as §1

Experiment [9] can be described thus: In vitro Natural Killer cell activity (Activation of murine splenocyte NK cells by its ability to lyze YAC-1 target cells in chromium release assay) relative to interleukin 2 at 10E-4 to 10E-12 M conc. The experiment is classed as functional, Mus musculus. In outline:
as §1

Experiment [10] in a line: In vitro Natural Killer cell activity (Activation of murine splenocyte NK cells by its ability to lyze YAC-1 target cells in chromium release assay) relative to interleukin 2 at 10E-8 to 10E-12 M conc; Range 41-60%. The experiment is classed as functional, Mus musculus. In a few lines:
as §1

A short description of experiment [11]: In vitro Natural Killer cell activity (Activation of murine splenocyte NK cells by its ability to lyze YAC-1 target cells in chromium release assay) relative to interleukin 2 at 10E-6 to 10E-12 M conc; Range 21-40%. It counts as functional, Mus musculus. In outline: as §1
Experiment [12] can be described thus: In vitro Natural Killer cell activity (Activation of murine splenocyte NK cells by its ability to lyze YAC-1 target cells in chromium release assay) relative to interleukin 2 at 10E-4 to 10E-12 M conc; Range […]. The experiment is classed as functional, Mus musculus. In outline: as §1
Experiment [13] is filed under the species Mus musculus. As to the kind of experiment: Peak or the range of peak activity relative to positive IL 2 control; Range 10e-12-10e-6. The experiment is classed as functional. In a few lines: as §1

Each structure is given as a SMILES string.

Take `CC1OC(OCCCCCCNC(=O)CC[C@H](NC(=O)[C@H](CCC(N)=O)NC(=O)[C@@H](C)N)C(=O)NCCCCCCOC2OC(C)C(O)C(O)C2O)C(O)C(O)C1O` (stereo partly specified): in [1], the Stimulation amounted to 0%. For the molecule `C[C@H](N)C(=O)N[C@@H](CCC(N)=O)C(=O)NCCCCCCO`, the Stimulation in experiment [2] was determined as 41%. Turning to `C[C@@H](N)C(=O)N[C@@H](CCC(N)=O)C(=O)NCCCCCCO`, the Stimulation in [3] came to 101%.

In experiment [2], `CC1OC(OCCCCCCNC(=O)[C@H](CCC(=O)O)NC(=O)[C@@H](C)N)C(O)C(O)C1O` (stereo partly specified) displayed a Stimulation of 41%. Besides, the Concentration in the experiment filed under Mus musculus [4] was 10 pM. Take `CC1OC(OCCCCCCNC(=O)[C@H](CCC(N)=O)NC(=O)[C@H](C)N)C(O)C(O)C1O` (stereo partly specified): the Concentration in the experiment filed under Mus musculus [5] and in the experiment filed under Mus musculus [4] was 10 pM each time. For the same molecule, the Stimulation in experiment [6] stood at 61%. `CC1OC(OCCCCCCNC(=O)[C@@H](N)CCC(N)=O)C(O)C(O)C1O` (stereo partly specified) came in with a Concentration in the experiment listed under Mus musculus [7] of 100 nM. In experiment [8], this molecule had a Stimulation of 21%.

Regarding `CC1OC(OCCCCCCNC(=O)[C@H](CC(N)=O)NC(=O)[C@@H](C)N)C(O)C(O)C1O` (stereo partly specified), the Stimulation in experiment [9] came out at 0%. `C[C@H](N)C(=O)N[C@H](CCC(N)=O)C(=O)NCCCCCCO`: in experiment [10], the Stimulation was 41%. `CC1OC(OCCCCCCNC(=O)[C@H](CCCCNC(=O)[C@H](CCC(N)=O)NC(=O)[C@@H](C)N)NC(=O)[C@H](CCC(N)=O)NC(=O)[C@@H](C)N)C(O)C(O)C1O` (stereo partly specified): in [8], the Stimulation stood at 21%. Consider `CC1OC(OCCCCCCNC(=O)[C@@H](CCC(N)=O)NC(=O)[C@H](C)N)C(O)C(O)C1O` (stereo partly specified), for which the Stimulation in [9] was 0%.

The molecule `C[C@@H](N)C(=O)N[C@@H](CCC(N)=O)C(=O)NCCCCCCO[C@H]1O[C@H](CO)[C@H](O)[C@@H](O)[C@H]1O` gave a Stimulation in [3] of 0%. Regarding `CC[C@H](C)[C@H](N)C(=O)N1CCC[C@H]1C(=O)NCCCCCCO`, in experiment [11], the Stimulation is 21%. As to `CC1OC(OCCCCCCNC(=O)[C@H](CCC(N)=O)NC(=O)[C@H](N)C(C)C)C(O)C(O)C1O` (stereo partly specified), the Stimulation in experiment [2] is reported as 41%. The molecule also gave a Concentration in the experiment listed under Mus musculus [4] of 10 pM. In turn, `C[C@@H](N)C(=O)N[C@H]1CCC(=O)NC1=O` gave a Stimulation in experiment [9] of 0%.

In [1], `C[C@H](N)C(=O)N1CCC[C@H]1C(=O)NCCCCCCO` gave a Stimulation of 0%. Turning to `C[C@@H](N)C(=O)N[C@@H](CCC(N)=O)C(=O)NCCCCCCCl`, the Stimulation in [1] was 0%. `CC(=O)OCCCCCCNC(=O)[C@@H](CCC(N)=O)NC(=O)[C@H](C)N` returned a Stimulation in experiment [1] of 0%. Consider `CC1OC(OCCCCCCn2cnc3c(N(C)C)ncnc32)C(O)C(O)C1O` (stereo unspecified), for which, in experiment [12], the Stimulation is listed as 81%. The Concentration in the experiment listed under Mus musculus [13] amounted to 10 pM. For `O=C1CC[C@@H](C(=O)NCCCCCCO)N1`, the Concentration in the experiment filed under Mus musculus [5] came to 10 pM. The molecule also showed a Stimulation in experiment [6] of 61%.

Values taken from ChEMBL document CHEMBL1131621, “Synthesis and activity of dipeptides, linked to targeting ligands, as specific NK cell enhancers” (1998).
